Test results from ChEMBL document CHEMBL1156597, “Structure-activity relationship of kahalalide F synthetic analogues” (J Med Chem, 2008).

Legend:
DU-145 = experiment: Cytotoxicity against human DU145 cells after 48 hrs by SRB assay; format: functional, cell-based; conditions: Homo sapiens, DU-145, 48 h; for GI50: read-out: GI50; for CC50: read-out: LC50 (the source's name)
How it was run: (§1)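 Cells grown in RPMI 1640 with 10% FBS and penicillin/streptomycin at 37 °C and 5% CO₂, trypsinized, then seeded at 5 × 10³/well. After 18 h drug-free attachment, samples in DMSO/EtOH/PBS (0.5:0.5:99) were added for 48 h continuous exposure. Cells were fixed with cold TCA (1 h, 4 °C) and stained with SRB (10 min). Tris-solubilized stain read at 490 nm. Triplicate wells, mean ± SD; GI₅₀ derived.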

LNCaP = experiment: Cytotoxicity against human LNcaP cells after 48 hrs by SRB assay; format: functional; conditions: for CC50: read-out: LC50 (the source's name); how it was run: as §1
[1] = Cytotoxicity against human IGROV cells after 48 hrs by SRB assay; format: functional; conditions: for CC50: read-out: LC50 (the source's name); how it was run: as §1
[2] = Cytotoxicity against human IGROV-ET cells after 48 hrs by SRB assay; format: functional; conditions: for CC50: read-out: LC50 (the source's name); how it was run: as §1
SK-BR-3 = experiment: Cytotoxicity against human SKBR3 cells after 48 hrs by SRB assay; format: functional; conditions: SK-BR-3, 48 h; for GI50: read-out: GI50; for CC50: read-out: LC50 (the source's name); how it was run: as §1
SK-MEL-28 = experiment: Cytotoxicity against human SK-MEL-28 cells after 48 hrs by SRB assay; format: functional, cell-based; conditions: Homo sapiens, SK-MEL-28, 48 h; for GI50: read-out: GI50; for CC50: read-out: LC50 (the source's name); how it was run: as §1
A549 = experiment: Cytotoxicity against human A549 cells after 48 hrs by SRB assay; format: functional, cell-based; conditions: Homo sapiens, A549, 48 h; how it was run: as §1
K562 = experiment: Cytotoxicity against human K562 cells after 48 hrs by SRB assay; format: functional; conditions: K562, 48 h; for CC50: read-out: LC50 (the source's name); how it was run: as §1
PANC-1 = experiment: Cytotoxicity against human PANC1 cells after 48 hrs by SRB assay; format: functional; conditions: PANC-1, 48 h; for CC50: read-out: LC50 (the source's name); how it was run: as §1
HT-29 = experiment: Cytotoxicity against human HT29 cells after 48 hrs by SRB assay; format: functional, cell-based; conditions: Homo sapiens, HT-29, 48 h; for CC50: read-out: LC50 (the source's name); how it was run: as §1
LoVo [3] = experiment: Cytotoxicity against human LoVo cells after 48 hrs by SRB assay; format: functional; conditions: for CC50: read-out: LC50 (the source's name)
LoVo [4] = experiment: Cytotoxicity against human doxorubicin resistant LoVo cells after 48 hrs by SRB assay; format: functional; conditions: for CC50: read-out: LC50 (the source's name); how it was run: as §1
HeLa = experiment: Cytotoxicity against human HeLa cells after 48 hrs by SRB assay; format: functional; conditions: for CC50: read-out: LC50 (the source's name); how it was run: as §1
[5] = Cytotoxicity against human HeLa-APL cells after 48 hrs by SRB assay; format: functional; how it was run: as §1

| Structure (SMILES) | TGI (DU-145) [nM] | GI50 (DU-145) [nM] | CC50 (DU-145) [nM] | CC50 (LNCaP) [nM] | CC50 [1] [nM] | CC50 [2] [nM] | TGI (SK-BR-3) [nM] | GI50 (SK-BR-3) [nM] | CC50 (SK-BR-3) [nM] | CC50 (SK-MEL-28) [nM] | LC50 (A549) [nM] | CC50 (K562) [nM] | CC50 (PANC-1) [nM] | CC50 (HT-29) [nM] | CC50 (LoVo [3]) [nM] | CC50 (LoVo [4]) [nM] | CC50 (HeLa) [nM] | GI50 [5] [nM] | LC50 (concentration giving 50% net cell kill) [5] [nM] | TGI [5] [nM] | other results |
| --- | --- | --- | --- | --- | --- | --- | --- | --- | --- | --- | --- | --- | --- | --- | --- | --- | --- | --- | --- | --- | --- |
| C/C=C1\NC(=O)[C@H](Cc2ccccc2)NC(=O)[C@@H](C(C)C)NC(=O)[C@@H]([C@H](C)CC)NC(=O)[C@H](NC(=O)[C@H](NC(=O)[C@H](CCCN)NC(=O)[C@H]2CCCN2C(=O)[C@H](NC(=O)[C@@H](NC(=O)[C@@H](NC(=O)[C@@H](CCCN)NC(=O)CCCC(C)C)[C@@H](C)O)C(C)C)C(C)C)[C@H](C)CC)[C@H](C)OC(=O)[C@H](C(C)C)NC1=O | 1270 | 1160 | 1170 | 950 | 382 | 559 | 1770 | 1720 | 907 | 1160 | 3840 | 1910 | 1760 | 4270 | 330 | 296 | 1030 | 1100 | 965 | 1070 | GI50 (LNCaP): 853 nM; TGI (LNCaP): 1170 nM; GI50 [1]: 630 nM; GI50 ([1]; read-out: GI50): 1130 nM; GI50 [2]: 806 nM; GI50 ([2]; read-out: GI50): 103 nM; TGI (SK-MEL-28): 1150 nM; GI50 (SK-MEL-28): 1140 nM; GI50 (A549): 888 nM; GI50 (A549; read-out: GI50): 747 nM; GI50 (K562): 877 nM; TGI (K562): 1120 nM; GI50 (PANC-1): 1.42 µM; TGI (PANC-1): 1240 nM; GI50 (HeLa): 1370 nM; TGI (HeLa): 1400 nM |
| C/C=C1\NC(=O)[C@H](Cc2ccccc2)NC(=O)[C@@H](C(C)C)NC(=O)[C@@H]([C@H](C)CC)NC(=O)[C@H](NC(=O)[C@H](NC(=O)[C@H](CCCN)NC(=O)[C@H]2CCCN2C(=O)[C@H](NC(=O)[C@@H](NC(=O)[C@@H](NC(=O)[C@H](NC(=O)CC[C@H](C)CC)C(C)C)[C@@H](C)O)C(C)C)C(C)C)[C@H](C)CC)[C@H](C)OC(=O)[C@H](C(C)C)NC1=O | 1270 | 1440 | 1130 | 1130 | 551 | 614 | 425 | 469 | 383 | 1160 | 1360 | 1930 | 1640 | 668 | 1890 | 1660 | 971 | 1420 | 1240 | 1420 | GI50 (LNCaP): 1470 nM; TGI (LNCaP): 1290 nM; GI50 [1]: 776 nM; GI50 ([1]; read-out: GI50): 1520 nM; GI50 [2]: 920 nM; GI50 ([2]; read-out: GI50): 1900 nM; TGI (SK-MEL-28): 1270 nM; GI50 (SK-MEL-28): 1370 nM; TGI (A549): 1420 nM; GI50 (A549; read-out: GI50): 1480 nM; GI50 (K562): 2180 nM; TGI (K562): 1930 nM; GI50 (LoVo [3]): 690 nM; TGI (LoVo [3]): 1180 nM; GI50 (LoVo [4]): 690 nM; TGI (LoVo [4]): 1040 nM |
| C/C=C1\NC(=O)[C@H](Cc2ccccc2)NC(=O)[C@@H](C(C)C)NC(=O)[C@@H](C(C)C)NC(=O)[C@H](NC(=O)[C@H](NC(=O)[C@H](CCCN)NC(=O)[C@H]2CCCN2C(=O)[C@H](NC(=O)[C@@H](NC(=O)[C@@H](NC(=O)[C@H](NC(=O)CCCC(C)C)C(C)C)[C@@H](C)O)C(C)C)C(C)C)C(C)C)[C@H](C)OC(=O)[C@H](C(C)C)NC1=O | 1180 | 1360 | 1020 | 1160 | 762 | 719 | 2310 | 2120 | 1450 | 1660 | 2000 | 2500 | 2190 | 3160 | 2480 | 1940 | 1120 | 2730 | 1690 | 2790 | GI50 (LNCaP): 2340 nM; TGI (LNCaP): 1960 nM; TGI (SK-MEL-28): 1650 nM; GI50 (SK-MEL-28): 1640 nM; TGI (A549): 3790 nM; GI50 (A549; read-out: GI50): 2400 nM; GI50 (PANC-1): 4.71 µM; TGI (PANC-1): 3910 nM; GI50 (HT-29): 2500 nM; TGI (HT-29): 2810 nM; GI50 (LoVo [3]): 2460 nM; TGI (LoVo [3]): 2460 nM; GI50 (LoVo [4]): 1430 nM; TGI (LoVo [4]): 1670 nM; GI50 (HeLa): 1400 nM; TGI (HeLa): 1260 nM |
| C/C=C1\NC(=O)[C@H](Cc2ccccc2)NC(=O)[C@@H](C(C)C)NC(=O)[C@@H]([C@H](C)CC)NC(=O)[C@H](NC(=O)[C@H](NC(=O)[C@H](CCCN)NC(=O)[C@H]2CCCN2C(=O)[C@H](NC(=O)[C@@H](NC(=O)[C@@H](NC(=O)[C@H](NC(=O)CC[C@@H](C)CC)C(C)C)[C@@H](C)O)C(C)C)C(C)C)[C@H](C)CC)[C@H](C)OC(=O)[C@H](C(C)C)NC1=O | 2200 | 1690 | 347 | 2030 | 1220 | 975 | 462 | 539 | 395 | 1670 | 1320 | 2560 | 2200 | 2060 | 321 | 1040 | 1070 | 1280 | 1140 | 1200 | TGI [1]: 1020 nM; GI50 ([1]; read-out: GI50): 827 nM; GI50 [2]: 584 nM; GI50 ([2]; read-out: GI50): 550 nM; GI50 (K562): 2070 nM; TGI (K562): 3760 nM; GI50 (HT-29): 730 nM; TGI (HT-29): 1020 nM; GI50 (LoVo [3]): 397 nM; TGI (LoVo [3]): 385 nM; GI50 (LoVo [4]): 249 nM; TGI (LoVo [4]): 250 nM |
